{
  "source": "ChEMBL document CHEMBL1152466",
  "about": "“Hepatitis B virus e antigen loss during adefovir dipivoxil therapy is associated with enhanced virus-specific CD4+ T-cell reactivity” (2008)",
  "key": {"[1]": {"system": "PBMC", "assay": "Increase in HBV-specific IL12p70 level in HBcAg-stimulated human PBMC at 10 to 30 mg per day by ELISA", "type": "functional, cell-based"}, "[2]": {"system": "Hepatitis B virus", "assay": "Antiviral activity against HBV infected patients assessed as ALT level at 10 to 30 mg per day after 48 weeks […]", "type": "functional"}, "[3]": {"system": "Hepatitis B virus", "assay": "Antiviral activity against HBV infected in human assessed as reduction in serum viral DNA level at 10 to 30 mg per day after 48 weeks", "type": "functional"}, "[4]": {"species": "Homo sapiens", "assay": "Increase in HBV-specific IFN-gamma-producing CD4+ cell proliferation in patients with […] chronic hepatitis B assessed as [3H]thymidine incorporation after 16 weeks by beta counting relative to baseline", "type": "functional, organism-based", "summary_of_the_method": "(§1)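 Freshly isolated patient PBMC (density gradient) at 2 × 10⁶/ml in RPMI with 10% human AB serum. rHBcAg (1 μg/ml) was added to quadruplicate wells, with tetanus toxoid (0.5 μg/ml) and phytohemagglutinin (1 μg/ml) as controls. After 6 days, 0.5 μCi/well [³H]thymidine pulse and beta counting. Stimulation index = mean cpm antigen/medium. The positive cutoff was mean + 3 SD of 15–20 controls per center.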"}, "[5]": {"species": "Homo sapiens", "assay": "Increase in HBV-specific IFN-gamma-producing CD4+ cell proliferation in patients with […] chronic hepatitis B assessed as [3H]thymidine incorporation after 40 weeks by beta counting relative to baseline", "type": "functional, organism-based", "summary_of_the_method": "as §1"}, "[6]": {"species": "Homo sapiens", "assay": "Increase in HBV-specific IFN-gamma-producing CD4+ cell proliferation in patients with […] chronic hepatitis B assessed as [3H]thymidine incorporation after 48 weeks by beta counting relative to baseline", "type": "functional, organism-based", "summary_of_the_method": "as §1"}, "[7]": {"species": "Homo sapiens", "assay": "Increase in HBV-specific IFN-gamma-producing CD4+ cell proliferation in patients with […] chronic hepatitis B assessed as [3H]thymidine incorporation by beta counting relative to baseline", "type": "functional", "summary_of_the_method": "as §1"}, "[8]": {"system": "PBMC", "assay": "Increase in HBV-specific IFN-gamma production in HBcAg-stimulated human PBMC assessed as INFgamma production index at 10 to 30 mg per day after 4 weeks […]", "type": "functional", "summary_of_the_method": "(§2)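 PBMC at 3 × 10⁶/ml in RPMI with 10% human AB serum, cultured in quadruplicate for 6 days with or without rHBcAg (1 μg/ml). IFN-γ in cell-free supernatants (kept at −20°C) was measured by ELISA. Index = mean pg/ml IFN-γ of the four HBcAg-stimulated replicates divided by that of medium-only cultures, calculated at each protocol time point.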"}, "[9]": {"system": "PBMC", "assay": "Increase in HBV-specific IFN-gamma production in HBcAg-stimulated human PBMC assessed as INFgamma production index at 10 to 30 mg per day after 8 weeks by […]", "type": "functional", "summary_of_the_method": "as §2"}, "[10]": {"system": "PBMC", "assay": "Increase in HBV-specific IFN-gamma production in HBcAg-stimulated human PBMC assessed as INFgamma production index at 10 to 30 mg per day after 16 weeks […]", "type": "functional", "summary_of_the_method": "as §2"}, "[11]": {"system": "PBMC", "assay": "Increase in HBV-specific IFN-gamma production in HBcAg-stimulated human PBMC assessed as INFgamma production index at 10 to 30 mg per day after 24 weeks by […]", "type": "functional", "summary_of_the_method": "as §2"}, "[12]": {"system": "PBMC", "assay": "Increase in HBV-specific IFN-gamma production in HBcAg-stimulated human PBMC assessed as INFgamma production index at 10 to 30 mg per day after 40 weeks by […]", "type": "functional", "summary_of_the_method": "as §2"}, "[13]": {"system": "PBMC", "assay": "Increase in HBV-specific IFN-gamma production in HBcAg-stimulated human PBMC assessed as INFgamma production index at 10 to 30 mg per day after 48 weeks by […]", "type": "functional", "summary_of_the_method": "as §2"}, "[14]": {"system": "PBMC", "assay": "Increase in HBV-specific IL8 in HBcAg-stimulated human PBMC at 10 to 30 mg per day by ELISA", "type": "functional, cell-based"}, "[15]": {"system": "PBMC", "assay": "Increase in HBV-specific IP10 in HBcAg-stimulated human PBMC at 10 to 30 mg per day by ELISA", "type": "functional, cell-based"}, "[16]": {"system": "PBMC", "assay": "Increase in HBV-specific Fas ligand level in HBcAg-stimulated human PBMC at 10 to 30 mg per day by ELISA", "type": "functional, cell-based"}, "[17]": {"system": "PBMC", "assay": "Increase in HBV-specific IL2 level in HBcAg-stimulated human PBMC at 10 to 30 mg per day by ELISA", "type": "functional, cell-based"}, "[18]": {"system": "PBMC", "assay": "Increase in HBV-specific IL5 level in HBcAg-stimulated human PBMC at 10 to 30 mg per day by ELISA", "type": "functional, cell-based"}, "[19]": {"species": "Homo sapiens", "assay": "Serum IL10 level in human at baseline at 10 to 30 mg per day by cytometric bead array"}},
  "note": "The source made the active and inactive calls.",
  "data": [
    {"smiles": "CC(C)(C)C(=O)OCOP(=O)(COCCn1cnc2c(N)ncnc21)OCOC(=O)C(C)(C)C", "note": "[ADEFOVIR DIPIVOXIL]", "values": [
      {"measurement": "Activity", "setting": "[1]", "result": "inactive"},
      {"measurement": "Activity", "setting": "[2]", "result": 35, "unit": "IU/ml"},
      {"measurement": "Activity", "setting": "[3]", "result": -5.3, "unit": "log10CFU/ml"},
      {"measurement": "Activity", "setting": "[4]", "result": "Active"},
      {"measurement": "Activity", "setting": "[5]", "result": "Active"},
      {"measurement": "Activity", "setting": "[6]", "result": "Active"},
      {"measurement": "Activity", "setting": "[7]", "result": 15, "unit": "%"},
      {"measurement": "Activity", "setting": "[8]", "result": 58.9},
      {"measurement": "Activity", "setting": "[9]", "result": 184.3},
      {"measurement": "Activity", "setting": "[10]", "result": 63.9},
      {"measurement": "Activity", "setting": "[11]", "result": 26.3},
      {"measurement": "Activity", "setting": "[12]", "result": 61.5},
      {"measurement": "Activity", "setting": "[13]", "result": 18},
      {"measurement": "Activity", "setting": "[14]", "result": "Active"},
      {"measurement": "Activity", "setting": "[15]", "result": "Active"},
      {"measurement": "Activity", "setting": "[16]", "result": "inactive"},
      {"measurement": "Activity", "setting": "[17]", "result": "inactive"},
      {"measurement": "Activity", "setting": "[18]", "result": "inactive"},
      {"measurement": "Activity", "setting": "[19]", "result": 32, "unit": "pg/mL"}
    ]}
  ]
}
